Measurements reported in ChEMBL document CHEMBL3407422, “2-(2-oxo-morpholin-3-yl)-acetamide derivatives as broad-spectrum antifungal agents” (J Med Chem, 2015).
Converted amounts (≈) assume the structure as drawn. The source made the active and inactive calls. The calls are words filed in the database; no cut-off is given here.

Experiments:
Candida albicans [1] = assay: Antifungal activity against Candida albicans SC5314 after 24 hrs; format: functional
Summary of the method: (§1)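 Overnight YPD cultures diluted in PBS (1/200 for C. albicans, 1/400 for C. glabrata). Cells treated with compound, or 2.5% DMSO as solvent control, for 24 h at 37 °C. CFUs then counted; MFC is the concentration giving 99% killing of the inoculum.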

Nakaseomyces glabratus = assay: Antifungal activity against Candida glabrata BG2 after 24 hrs; format: functional; summary of the method: as §1
Aspergillus fumigatus = assay: Antifungal activity against Aspergillus fumigatus CBS 117202 after 24 hrs by two-fold dilution method; format: functional; conditions: CBS 117202, 24 h
Summary of the method: (§2)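 Spores at 2×10^4 spores/mL in potato dextrose broth, incubated with a 2-fold compound dilution series for 24 h at 25 °C. Growth read by microspectrophotometry of the liquid cultures. MIC taken as the lowest concentration inhibiting fungal growth.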

[2] = Half life in human plasma; format: ADME, cell-free
Aspergillus flavus = assay: Antifungal activity against Aspergillus flavus CBS111.45 after 24 hrs by two-fold dilution method; format: functional; conditions: CBS111.45, 24 h; summary of the method: as §2
[3] = test system: Trichophyton mentagrophytes; assay: Fungicidal activity against Trichophyton mentagrophytes B70554; format: functional, organism-based
Summary of the method: (§3)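 Inoculum of 10^3 CFU in RPMI-MOPS added to prediluted compound, highest concentration 64 µM. Growth read by resazurin fluorescence (ex 550, em 590 nm). IC50 is 50% growth inhibition versus untreated controls. Three independent replicates.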

Trichophyton rubrum = assay: Fungicidal activity against Trichophyton rubrum B68183; format: functional, organism-based; summary of the method: as §3
Microsporum canis = assay: Fungicidal activity against Microsporum canis B68128; format: functional; summary of the method: as §3
Sporothrix schenckii = assay: Fungicidal activity against Sporothrix schenckii B62482; format: functional, organism-based; summary of the method: as §3
[4] = Cytotoxicity against human MRC5 SV2 cells after 72 hrs by fluorescence assay; format: cell-based
Summary of the method: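 MRC-5 SV2 cells (10^4/well) grown in MEM with L-glutamine, NaHCO3 and 5% FCS. Incubated with compound 72 h at 37 °C, 5% CO2, then resazurin added for 24 h. Fluorescence read at ex 530, em 590 nm.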

[5] = Kinetic solubility of the compound at pH 7.4; format: physicochemical; conditions: buffer, read-out: Kinetic_solubility
[6] = Apparent permeability from apical to basolateral side in human Caco2 cells; format: ADME, cell-based; conditions: Caco-2
[7] = Apparent permeability from basolateral to apical side in human Caco2 cells; format: ADME, cell-based; conditions: Caco-2
[8] = Plasma protein binding in human; format: ADME, cell-free; conditions: read-out: PPB (converted)
[9] = Half life in simulated gastric fluid at pH 1.2; format: ADME
Summary of the method: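 Stability in simulated gastric fluid containing 800000 Units/L pepsin at pH 1.2; half-life reported.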

[10] = Half life in simulated intestinal fluid […]; format: ADME
[11] = Half life in human liver microsomes; format: ADME
[12] = Half life in mouse liver microsomes; format: ADME
hERG (KCNH2) = hERG (KCNH2) (Homo sapiens, UniProt Q12809); assay: Inhibition of human ERG channel at 10 uM
hERG (KCNH2), sequence (Q12809 whole entry): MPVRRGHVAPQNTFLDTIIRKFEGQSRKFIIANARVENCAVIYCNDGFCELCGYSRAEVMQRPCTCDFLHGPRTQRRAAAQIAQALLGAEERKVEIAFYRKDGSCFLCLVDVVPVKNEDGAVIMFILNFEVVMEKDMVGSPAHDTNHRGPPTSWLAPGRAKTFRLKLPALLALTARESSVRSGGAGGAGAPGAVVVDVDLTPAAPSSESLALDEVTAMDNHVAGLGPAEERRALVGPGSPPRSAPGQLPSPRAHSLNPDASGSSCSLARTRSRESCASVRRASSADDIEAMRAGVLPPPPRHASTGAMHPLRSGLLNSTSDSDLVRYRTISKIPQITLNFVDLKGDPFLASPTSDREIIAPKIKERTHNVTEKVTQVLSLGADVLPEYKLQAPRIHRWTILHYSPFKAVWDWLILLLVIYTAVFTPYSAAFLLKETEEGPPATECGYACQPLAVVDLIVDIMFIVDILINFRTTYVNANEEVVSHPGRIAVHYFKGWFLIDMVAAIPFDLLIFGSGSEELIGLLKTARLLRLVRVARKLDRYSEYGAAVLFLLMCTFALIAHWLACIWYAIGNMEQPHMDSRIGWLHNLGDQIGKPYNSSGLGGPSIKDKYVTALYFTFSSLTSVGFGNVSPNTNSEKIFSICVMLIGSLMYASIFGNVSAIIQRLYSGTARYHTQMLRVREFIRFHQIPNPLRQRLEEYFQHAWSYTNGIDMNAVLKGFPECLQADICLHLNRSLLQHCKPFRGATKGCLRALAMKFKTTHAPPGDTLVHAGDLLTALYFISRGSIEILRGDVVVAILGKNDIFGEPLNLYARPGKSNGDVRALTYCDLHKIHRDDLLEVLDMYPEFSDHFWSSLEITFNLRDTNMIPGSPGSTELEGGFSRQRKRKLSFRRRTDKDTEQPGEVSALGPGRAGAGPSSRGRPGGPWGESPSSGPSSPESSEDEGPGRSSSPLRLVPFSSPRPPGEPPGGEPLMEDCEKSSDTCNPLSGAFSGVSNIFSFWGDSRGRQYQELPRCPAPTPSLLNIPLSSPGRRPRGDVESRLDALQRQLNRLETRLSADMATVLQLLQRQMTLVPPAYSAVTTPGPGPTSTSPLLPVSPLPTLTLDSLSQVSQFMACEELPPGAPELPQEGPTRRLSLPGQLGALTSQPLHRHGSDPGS

CYP1A2 = target: T1, CYP1A2 (Homo sapiens, UniProt P05177); assay: Inhibition of CYP1A2 (unknown origin) at 10 uM; format: ADME
T1 sequence (P05177 whole entry): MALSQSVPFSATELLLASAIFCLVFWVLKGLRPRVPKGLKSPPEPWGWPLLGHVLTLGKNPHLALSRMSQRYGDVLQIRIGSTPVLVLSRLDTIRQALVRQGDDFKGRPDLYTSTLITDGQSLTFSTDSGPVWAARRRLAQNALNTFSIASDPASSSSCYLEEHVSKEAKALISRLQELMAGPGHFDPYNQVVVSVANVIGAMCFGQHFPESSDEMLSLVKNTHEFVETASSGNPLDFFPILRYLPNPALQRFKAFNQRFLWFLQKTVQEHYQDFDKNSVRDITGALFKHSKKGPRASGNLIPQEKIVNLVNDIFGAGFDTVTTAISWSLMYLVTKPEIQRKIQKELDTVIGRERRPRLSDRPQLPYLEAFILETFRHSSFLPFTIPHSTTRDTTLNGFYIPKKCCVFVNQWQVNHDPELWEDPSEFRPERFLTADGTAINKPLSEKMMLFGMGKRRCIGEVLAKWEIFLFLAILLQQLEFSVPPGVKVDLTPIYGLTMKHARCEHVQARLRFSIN

CYP2C9 = CYP2C9 (Homo sapiens, UniProt P11712); assay: Inhibition of CYP2C9 (unknown origin) at 10 uM; format: ADME
CYP2C9, sequence (P11712 whole entry): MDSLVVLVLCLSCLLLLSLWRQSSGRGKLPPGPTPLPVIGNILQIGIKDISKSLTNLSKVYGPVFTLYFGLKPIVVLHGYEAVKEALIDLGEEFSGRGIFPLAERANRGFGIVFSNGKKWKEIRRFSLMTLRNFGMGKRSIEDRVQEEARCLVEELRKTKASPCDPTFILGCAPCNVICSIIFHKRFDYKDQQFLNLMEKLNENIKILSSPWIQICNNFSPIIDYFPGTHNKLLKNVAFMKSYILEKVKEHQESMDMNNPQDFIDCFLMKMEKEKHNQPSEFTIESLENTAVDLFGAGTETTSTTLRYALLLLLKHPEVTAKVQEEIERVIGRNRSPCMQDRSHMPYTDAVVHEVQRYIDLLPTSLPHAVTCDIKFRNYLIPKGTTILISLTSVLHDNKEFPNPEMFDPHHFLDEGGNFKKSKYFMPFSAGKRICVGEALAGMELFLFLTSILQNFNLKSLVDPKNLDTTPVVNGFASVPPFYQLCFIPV

CYP2C19 = CYP2C19 (Homo sapiens, UniProt P33261); assay: Inhibition of CYP2C19 (unknown origin) at 10 uM; format: ADME
CYP2C19, sequence (P33261 whole entry): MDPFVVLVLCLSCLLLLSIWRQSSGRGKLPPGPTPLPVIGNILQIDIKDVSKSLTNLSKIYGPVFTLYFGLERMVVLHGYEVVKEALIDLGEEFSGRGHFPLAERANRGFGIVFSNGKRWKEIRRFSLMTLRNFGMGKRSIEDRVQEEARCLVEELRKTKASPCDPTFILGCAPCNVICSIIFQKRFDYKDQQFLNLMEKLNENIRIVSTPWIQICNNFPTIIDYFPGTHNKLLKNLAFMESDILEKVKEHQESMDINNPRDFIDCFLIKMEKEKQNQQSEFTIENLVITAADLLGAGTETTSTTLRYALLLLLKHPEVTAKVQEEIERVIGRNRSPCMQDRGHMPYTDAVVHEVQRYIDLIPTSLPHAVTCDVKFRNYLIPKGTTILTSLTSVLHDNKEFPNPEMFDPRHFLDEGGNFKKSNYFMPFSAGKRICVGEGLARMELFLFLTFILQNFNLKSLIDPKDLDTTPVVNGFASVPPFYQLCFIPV

CYP2D6 = CYP2D6 (Homo sapiens, UniProt P10635); assay: Inhibition of CYP2D6 (unknown origin) at 10 uM; format: ADME
CYP2D6, sequence (P10635 whole entry): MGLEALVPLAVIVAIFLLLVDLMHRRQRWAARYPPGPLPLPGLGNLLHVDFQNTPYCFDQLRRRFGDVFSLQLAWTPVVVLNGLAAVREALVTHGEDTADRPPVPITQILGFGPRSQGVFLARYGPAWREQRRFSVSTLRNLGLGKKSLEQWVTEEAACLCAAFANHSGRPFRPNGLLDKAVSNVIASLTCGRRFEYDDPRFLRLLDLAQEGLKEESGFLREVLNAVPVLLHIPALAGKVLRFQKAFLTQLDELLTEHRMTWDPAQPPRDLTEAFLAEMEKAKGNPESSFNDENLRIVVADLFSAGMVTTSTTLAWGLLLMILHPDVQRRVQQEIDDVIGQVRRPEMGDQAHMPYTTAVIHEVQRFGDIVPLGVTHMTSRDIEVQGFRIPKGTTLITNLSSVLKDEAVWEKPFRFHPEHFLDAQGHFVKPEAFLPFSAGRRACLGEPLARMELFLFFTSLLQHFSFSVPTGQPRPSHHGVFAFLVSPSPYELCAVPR

CYP3A4 = CYP3A4 (Homo sapiens, UniProt P08684); assay: Inhibition of CYP3A4 (unknown origin) at 10 uM; format: ADME
CYP3A4, sequence (P08684 whole entry): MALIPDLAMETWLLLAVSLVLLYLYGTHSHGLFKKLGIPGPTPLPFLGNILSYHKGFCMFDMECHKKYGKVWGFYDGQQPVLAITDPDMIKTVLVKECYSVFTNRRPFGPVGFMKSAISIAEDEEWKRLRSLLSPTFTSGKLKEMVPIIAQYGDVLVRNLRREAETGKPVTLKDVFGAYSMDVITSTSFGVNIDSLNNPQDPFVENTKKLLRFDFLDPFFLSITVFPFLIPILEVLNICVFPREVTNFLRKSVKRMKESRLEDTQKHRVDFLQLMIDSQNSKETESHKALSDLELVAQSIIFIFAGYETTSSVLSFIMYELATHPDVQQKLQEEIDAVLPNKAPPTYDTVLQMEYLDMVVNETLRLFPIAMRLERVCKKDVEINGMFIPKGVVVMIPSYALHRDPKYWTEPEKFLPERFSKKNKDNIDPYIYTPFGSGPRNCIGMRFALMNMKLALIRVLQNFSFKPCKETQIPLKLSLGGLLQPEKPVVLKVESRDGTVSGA

[13] = Drug metabolism in mouse liver microsomes at 10 uM after 90 mins by LC-MS/MS analysis; format: ADME; conditions: 1.5 h
Candida albicans [14] = assay: Antifungal activity against Candida albicans SC5314 infected in BALB/c mouse assessed as reduction in reduction in fungal load in kidney at 10 mg/kg/day, ip for 5 days relative to vehicle-treated control; format: functional, organism-based
Summary of the method: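 BALB/c mice given cyclophosphamide 100 mg/kg at 4 days and 24 h before infection and at 3 days after. Infected IV with 2×10^3 SC5314 cells in saline. Dosed IP daily for 5 days from 16 h post-infection, in DMSO/0.5% methylcellulose (5/95). Organs taken on day 7, homogenized and plated on BHI agar (18 h, 37 °C). CFU/g compared with vehicle.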

Question: Which MFC99 (Candida albicans [1]) does the source give for `CCN1CC(C)(C)OC(=O)C1CC(=O)Nc1ccc(C(C)C)cc1` (stereo unspecified) here?
Answer: 12.5 µg/mL (≈ 37.6 µM)

Question: And the MFC99 (Nakaseomyces glabratus)?
Answer: 25 µg/mL (≈ 75.2 µM)

Question: What about the MIC (Aspergillus fumigatus) of the same compound?
Answer: 1.6 µg/mL (≈ 4.81 µM)

Question: What about the half-life [2] of the same compound?
Answer: > 240 min

Question: What about the MIC (Aspergillus flavus) of the same compound?
Answer: 12.5 µg/mL (≈ 37.6 µM)

Question: And the IC50 [3]?
Answer: 10.6 µg/mL (≈ 31.9 µM)

Question: And the IC50 (Trichophyton rubrum)?
Answer: 6.3 µg/mL (≈ 19 µM)

Question: And the IC50 (Microsporum canis)?
Answer: 6.6 µg/mL (≈ 19.9 µM)

Question: What about the IC50 (Sporothrix schenckii) of the same compound?
Answer: 11.8 µg/mL (≈ 35.5 µM)

Question: And the CC50 at 72 h [4]?
Answer: > 20 µg/mL

Question: What about the solubility kinetic [5] of the same compound?
Answer: 50 µM (≈ 16.6 µg/mL)

Question: What about the Papp A→B [6] of the same compound?
Answer: 65 ×10⁻⁶ cm/s

Question: And the Papp B→A [7]?
Answer: 35 ×10⁻⁶ cm/s

Question: And the fraction unbound [8]?
Answer: 0.061

Question: What about the half-life [9] of the same compound?
Answer: > 240 min

Question: And the half-life [10]?
Answer: > 240 min

Question: And the half-life [11]?
Answer: 29 min

Question: What about the half-life [12] of the same compound?
Answer: 6 min

Question: What about the inhibition at 10 µM (hERG (KCNH2)) of the same compound?
Answer: 11%

Question: And the inhibition at 10 µM (CYP1A2)?
Answer: < 40%

Question: And the inhibition at 10 µM (CYP2C9)?
Answer: < 40%

Question: And the inhibition at 10 µM (CYP2C19)?
Answer: < 40%

Question: And the inhibition at 10 µM (CYP2D6)?
Answer: < 40%

Question: And the inhibition at 10 µM (CYP3A4)?
Answer: < 40%

Question: What about the Drug metabolism [13] of the same compound?
Answer: metabolite_detected

Question: And the Activity (Candida albicans [14])?
Answer: Active
